Assay results reported in ChEMBL document CHEMBL1156633, “Discovery of novel and long acting muscarinic acetylcholine receptor antagonists” (J Med Chem, 2008).
Calls of active or inactive are those of the source. The rule behind the calls is not given here.

How the values were obtained:
[1] = molecular target: T1, Muscarinic acetylcholine receptor M3 (Homo sapiens, UniProt P20309); assay: Antagonist activity at human muscarinic acetylcholine M3 receptor expressed in CHO cells assessed as inhibition of acetylcholine-induced calcium mobilization by FLIPR assay; format: functional, cell-based
T1 sequence (P20309 whole entry): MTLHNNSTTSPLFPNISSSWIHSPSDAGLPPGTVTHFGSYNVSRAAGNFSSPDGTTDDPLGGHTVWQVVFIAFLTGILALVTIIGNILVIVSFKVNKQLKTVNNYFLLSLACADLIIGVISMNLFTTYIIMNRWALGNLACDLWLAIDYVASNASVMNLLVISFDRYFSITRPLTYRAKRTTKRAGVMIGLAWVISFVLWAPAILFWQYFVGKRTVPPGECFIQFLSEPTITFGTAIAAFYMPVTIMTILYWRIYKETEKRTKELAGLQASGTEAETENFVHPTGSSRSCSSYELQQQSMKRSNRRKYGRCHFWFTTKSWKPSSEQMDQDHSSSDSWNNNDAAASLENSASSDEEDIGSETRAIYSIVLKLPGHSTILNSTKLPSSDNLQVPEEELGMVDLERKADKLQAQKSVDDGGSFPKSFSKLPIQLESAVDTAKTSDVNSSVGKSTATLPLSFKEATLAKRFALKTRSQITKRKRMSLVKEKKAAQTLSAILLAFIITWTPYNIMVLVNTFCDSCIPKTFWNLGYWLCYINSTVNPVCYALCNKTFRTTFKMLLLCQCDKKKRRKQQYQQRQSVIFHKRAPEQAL
Procedure, shortened: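 Readout: inhibition of acetylcholine-mediated intracellular Ca2+ mobilization in CHO cells stably expressing human recombinant M3 receptor, reported as pIC50. Values are the mean of at least two determinations, standard deviation below 0.3 unless otherwise noted.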

[2] = molecular target: T2, Muscarinic acetylcholine receptor M1 (Homo sapiens, UniProt P11229); assay: Antagonist activity at human muscarinic acetylcholine M1 receptor expressed in CHO cells assessed as inhibition of acetylcholine-induced calcium mobilization by FLIPR assay; format: functional, cell-based
T2 sequence (P11229 whole entry): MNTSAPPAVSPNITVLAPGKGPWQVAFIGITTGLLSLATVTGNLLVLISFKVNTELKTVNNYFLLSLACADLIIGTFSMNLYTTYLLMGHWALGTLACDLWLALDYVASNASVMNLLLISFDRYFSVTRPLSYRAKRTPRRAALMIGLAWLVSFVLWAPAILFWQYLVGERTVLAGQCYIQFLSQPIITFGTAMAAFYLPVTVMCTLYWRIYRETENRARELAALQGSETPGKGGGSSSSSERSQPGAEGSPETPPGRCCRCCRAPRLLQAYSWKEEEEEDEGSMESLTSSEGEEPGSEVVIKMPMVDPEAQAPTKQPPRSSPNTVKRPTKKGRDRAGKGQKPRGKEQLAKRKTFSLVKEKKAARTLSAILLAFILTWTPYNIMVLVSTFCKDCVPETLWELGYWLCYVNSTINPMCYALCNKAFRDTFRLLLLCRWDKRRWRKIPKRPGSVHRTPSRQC
Procedure, shortened: (§1)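 Readout: inhibition of acetylcholine-mediated intracellular Ca2+ mobilization in CHO cells expressing the human receptor subtype, reported as pIC50. Values are the mean of at least two determinations, standard deviation below 0.3 unless otherwise noted.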

[3] = molecular target: Muscarinic acetylcholine receptor M1 and M3 (Homo sapiens) (UniProt P20309+P11229); assay: Selectivity for human muscarinic acetylcholine M3 receptor over human muscarinic acetylcholine M1 receptor
Sequence of Muscarinic acetylcholine receptor M1 and M3 (Homo sapiens) (P20309 whole entry, looked up, one chain of several): as the sequence (P20309 whole entry) above
Procedure, shortened: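 Ratio of M1 to M3 potency from FLIPR functional assays measuring inhibition of acetylcholine-induced intracellular Ca²⁺ mobilization. The M3 assay used CHO cells stably expressing human recombinant M3 receptor; the M1 assay is described only as a FLIPR assay. pIC50 values are the mean of at least two determinations.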

[4] = molecular target: T3, Muscarinic acetylcholine receptor M2 (Homo sapiens, UniProt P08172); assay: Antagonist activity at human muscarinic acetylcholine M2 receptor expressed in CHO cells coexpressed with Gqi5 assessed as inhibition of acetylcholine-induced calcium mobilization by FLIPR assay; format: functional, cell-based; procedure, shortened: as §1
T3 sequence (P08172 whole entry): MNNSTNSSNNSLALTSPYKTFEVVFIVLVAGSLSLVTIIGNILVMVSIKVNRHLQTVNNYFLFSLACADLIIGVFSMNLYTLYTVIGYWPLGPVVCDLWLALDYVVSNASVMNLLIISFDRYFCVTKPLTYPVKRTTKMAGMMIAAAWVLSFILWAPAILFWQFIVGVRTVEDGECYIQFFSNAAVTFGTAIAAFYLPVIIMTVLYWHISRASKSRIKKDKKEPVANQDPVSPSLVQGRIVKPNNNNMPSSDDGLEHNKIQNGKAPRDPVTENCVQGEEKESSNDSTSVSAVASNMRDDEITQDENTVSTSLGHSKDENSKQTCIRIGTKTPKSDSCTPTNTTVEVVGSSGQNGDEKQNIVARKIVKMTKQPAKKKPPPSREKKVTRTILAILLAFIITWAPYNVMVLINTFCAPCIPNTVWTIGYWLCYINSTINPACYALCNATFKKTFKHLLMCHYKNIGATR

[5] = Clearance in Sprague-Dawley rat at 2.2 mg/kg, iv and 4.8 mg/kg, po; format: ADME, organism-based; settings: in vivo
[6] = Volume of distribution at steady state in Sprague-Dawley rat at 2.2 mg/kg, iv and 4.8 mg/kg, po; format: ADME, organism-based; settings: in vivo, read-out: Vdss
[7] = Antagonist activity at alpha3 nicotinic acetylcholine receptor; format: functional
[8] = molecular target: Cytochrome P450 2C19 (Homo sapiens, UniProt P33261); assay: Inhibition of CYP2C19; format: ADME
Sequence of Cytochrome P450 2C19 (P33261 whole entry): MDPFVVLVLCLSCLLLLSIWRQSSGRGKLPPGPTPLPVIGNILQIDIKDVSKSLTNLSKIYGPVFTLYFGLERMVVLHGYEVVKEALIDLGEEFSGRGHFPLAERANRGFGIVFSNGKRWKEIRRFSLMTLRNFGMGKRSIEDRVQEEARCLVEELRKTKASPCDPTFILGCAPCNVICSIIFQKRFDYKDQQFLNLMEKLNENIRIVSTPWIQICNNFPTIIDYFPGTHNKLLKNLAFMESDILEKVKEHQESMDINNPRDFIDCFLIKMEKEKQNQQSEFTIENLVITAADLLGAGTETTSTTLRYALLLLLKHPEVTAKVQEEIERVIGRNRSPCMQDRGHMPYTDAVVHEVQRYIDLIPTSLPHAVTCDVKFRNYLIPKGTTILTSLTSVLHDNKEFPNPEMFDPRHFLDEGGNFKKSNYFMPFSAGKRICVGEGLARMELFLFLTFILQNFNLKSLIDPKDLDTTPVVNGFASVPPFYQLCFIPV

[9] = system: Mus musculus; assay: Inhibition of methacholine-induced bronchoconstriction in conscious BALB/c mouse at 5 ug, intranasally administered as single dose after 5 hrs 15 mins; format: functional, organism-based
Procedure, shortened: (§2)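 Conscious mice given a single intranasal dose of 5 µg/animal, then challenged with methacholine to induce bronchoconstriction. Inhibition of bronchoconstriction was assessed at set times after dosing.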

[10] = system: Mus musculus; assay: Inhibition of methacholine-induced bronchoconstriction in conscious BALB/c mouse at 5 ug, intranasally administered as single dose after 48 hrs; format: functional; set-up: scale not given: the % may be the effect or the level left; procedure, shortened: as §2
[11] = Antagonist activity at alpha1 nicotinic acetylcholine receptor; format: functional
[12] = system: Mus musculus; assay: Inhibition of methacholine-induced bronchoconstriction in conscious BALB/c mouse at 5 ug, intranasally administered as single dose after 24 hrs; format: functional; set-up: scale not given: the % may be the effect or the level left; procedure, shortened: as §2
[13] = molecular target: Cytochrome P450 2D6 (Homo sapiens, UniProt P10635); assay: Inhibition of CYP2D6; format: ADME
Sequence of Cytochrome P450 2D6 (P10635 whole entry): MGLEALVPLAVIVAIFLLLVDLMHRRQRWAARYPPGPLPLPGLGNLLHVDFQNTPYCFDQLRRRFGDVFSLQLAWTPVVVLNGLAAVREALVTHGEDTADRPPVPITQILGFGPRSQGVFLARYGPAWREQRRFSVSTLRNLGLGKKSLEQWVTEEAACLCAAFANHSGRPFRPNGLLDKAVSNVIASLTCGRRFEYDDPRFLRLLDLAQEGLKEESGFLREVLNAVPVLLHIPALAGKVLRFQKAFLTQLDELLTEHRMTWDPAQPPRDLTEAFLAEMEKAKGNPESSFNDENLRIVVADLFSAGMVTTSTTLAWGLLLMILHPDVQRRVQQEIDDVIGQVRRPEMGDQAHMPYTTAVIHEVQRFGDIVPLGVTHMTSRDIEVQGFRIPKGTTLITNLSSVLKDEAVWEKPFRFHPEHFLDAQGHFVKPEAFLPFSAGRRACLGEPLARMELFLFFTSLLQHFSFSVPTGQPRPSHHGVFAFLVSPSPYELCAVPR

[14] = Half life in Sprague-Dawley rat at 2.2 mg/kg, iv and 4.8 mg/kg, po; format: ADME, organism-based; settings: in vivo
[15] = molecular target: Cytochrome P450 2C9 (Homo sapiens, UniProt P11712); assay: Inhibition of CYP2C9; format: ADME
Sequence of Cytochrome P450 2C9 (P11712 whole entry): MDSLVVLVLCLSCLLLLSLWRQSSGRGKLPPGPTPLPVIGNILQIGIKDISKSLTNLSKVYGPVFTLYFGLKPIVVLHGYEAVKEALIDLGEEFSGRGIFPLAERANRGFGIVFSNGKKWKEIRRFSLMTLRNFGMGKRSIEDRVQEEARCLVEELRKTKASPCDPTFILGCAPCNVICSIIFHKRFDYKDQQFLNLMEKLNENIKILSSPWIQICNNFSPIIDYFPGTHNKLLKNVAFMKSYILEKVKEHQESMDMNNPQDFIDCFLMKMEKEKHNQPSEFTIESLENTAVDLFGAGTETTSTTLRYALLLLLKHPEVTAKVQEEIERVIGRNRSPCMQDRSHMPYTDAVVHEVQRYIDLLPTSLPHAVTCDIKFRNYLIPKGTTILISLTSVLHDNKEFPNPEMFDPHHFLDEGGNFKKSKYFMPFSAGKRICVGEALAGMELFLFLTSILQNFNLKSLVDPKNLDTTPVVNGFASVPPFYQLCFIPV

[16] = molecular target: T3, Muscarinic acetylcholine receptor M2; assay: Antagonist activity at human muscarinic acetylcholine M2 receptor expressed in CHO cells coexpressed with Gqi5 assessed as inhibition of acetylcholine-induced calcium mobilization by single concentration kinetic FLIPR assay; format: functional, cell-based; settings: read-out: pA2 (converted)
Procedure, shortened: (§3)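 CHO cells stably expressing the human recombinant muscarinic receptor subtype, in a fluorometric imaging plate reader (FLIPR) assay. Read-out is inhibition of acetylcholine-mediated intracellular Ca2+ mobilization. Results are the mean of at least two determinations.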

[17] = Permeability across artificial membrane; format: ADME; settings: PAMPA; read-out: permeability
[18] = molecular target: T2, Muscarinic acetylcholine receptor M1; assay: Antagonist activity at human muscarinic acetylcholine M1 receptor expressed in CHO cells assessed as inhibition of acetylcholine-induced calcium mobilization by single concentration kinetic FLIPR assay; format: functional, cell-based; settings: read-out: pA2 (converted); procedure, shortened: as §3
[19] = molecular target: Muscarinic acetylcholine receptor M3 (Homo sapiens); assay: Selectivity for human muscarinic acetylcholine M3 receptor over human muscarinic acetylcholine M2 receptor
[20] = molecular target: T1, Muscarinic acetylcholine receptor M3; assay: Antagonist activity at human muscarinic acetylcholine M3 receptor expressed in CHO cells assessed as inhibition of acetylcholine-induced calcium mobilization by single concentration kinetic FLIPR assay; format: functional, cell-based; settings: read-out: pA2 (converted); procedure, shortened: as §3
[21] = molecular target: T4, Substance-K receptor (Homo sapiens) (UniProt P21452); assay: Inhibition of NK2 receptor at 1 uM
T4 sequence (whole entry): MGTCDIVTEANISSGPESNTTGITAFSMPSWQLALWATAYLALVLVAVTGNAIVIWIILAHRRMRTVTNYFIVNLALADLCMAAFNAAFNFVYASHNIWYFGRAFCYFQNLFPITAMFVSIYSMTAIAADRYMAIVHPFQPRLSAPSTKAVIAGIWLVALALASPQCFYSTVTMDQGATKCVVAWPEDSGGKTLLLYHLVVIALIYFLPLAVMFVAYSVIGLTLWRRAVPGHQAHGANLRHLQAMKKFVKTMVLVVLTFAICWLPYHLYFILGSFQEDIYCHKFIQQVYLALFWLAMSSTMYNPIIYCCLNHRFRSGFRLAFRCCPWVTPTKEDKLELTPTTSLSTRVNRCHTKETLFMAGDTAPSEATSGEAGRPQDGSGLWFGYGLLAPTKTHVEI

[22] = system: Cavia porcellus; assay: Inhibition of acetylcholine-induced bronchoconstriction in conscious Dunkin-Hartley guinea pig assessed as enhanced pause at 2.5 ug, intratracheally administered as single dose after 4 hrs
[23] = system: Cavia porcellus; assay: Inhibition of acetylcholine-induced bronchoconstriction in conscious Dunkin-Hartley guinea pig assessed as enhanced pause at 2.5 ug, intratracheally administered as single dose after 24 hrs

CCOC(=O)c1ccc(NC(=O)N[C@@H](Cc2ccc(O)cc2)C(=O)N[C@H]2CCN(Cc3ccc(O)cc3)C2)cc1
IC50 [1]: 15.8 nM | IC50 [2]: 1000 nM | Selectivity ratio [3]: 80 | IC50 [4]: 126 nM

CCOC(=O)c1ccc(NC(=O)N[C@@H](Cc2ccc(O)cc2)C(=O)NC2CCN(Cc3ccc(O)cc3)C2)cc1 (stereo not given in full)
IC50 [1]: 20 nM | IC50 [2]: 2000 nM | Selectivity ratio [3]: 100 | IC50 [4]: 158 nM

CC(C)OC(=O)c1ccc(NC(=O)N[C@@H](Cc2ccc(O)cc2)C(=O)N[C@H]2CCC[N+](C)(Cc3cccc(O)c3)C2)cc1.[I-] (stereo not given in full)
clearance [5]: 15 mL/min/kg | Vd [6]: 0.55 L/kg | pIC50 [7]: 6.1 | IC50 [8]: > 10000 nM | Activity [9]: Active | Activity [10]: > 30% | pIC50 [11]: 6.1 | Activity [12]: > 80% | IC50 [13]: 3980 nM | half-life [14]: 1.1 h | IC50 [15]: > 10000 nM | Kb [16]: 1 nM | Papp [17]: < 0.3 ×10⁻⁶ cm/s

CCOC(=O)c1ccc(NC(=O)N[C@@H](Cc2ccc(O)cc2)C(=O)N[C@@H]2CCN(Cc3ccc(O)cc3)C2)cc1
IC50 [1]: 1580 nM | IC50 [2]: 3980 nM | IC50 [4]: 1580 nM

Cc1cn2cc(CNC(=O)[C@H](Cc3ccc(O)cc3)NC(=O)Nc3ccc(C(=O)OC(C)C)cc3)[n+](Cc3ccc4ccccc4c3)c2s1.O=C([O-])C(F)(F)F
Kb [18]: 0.794 nM | Activity [9]: Active | Activity [10]: > 60% | pA2 [19]: 10.6 | Activity [12]: > 80% | Kb [20]: 0.0251 nM | Kb [16]: 1.58 nM | Selectivity ratio [3]: 30

CCOC(=O)c1ccc(NC(=O)N[C@H](Cc2ccc(O)cc2)C(=O)N[C@@H]2CCN(Cc3ccc(O)cc3)C2)cc1
IC50 [1]: 20000 nM | IC50 [2]: 20000 nM | IC50 [4]: 20000 nM

Cc1cn2cc(CNC(=O)[C@H](Cc3ccc(O)cc3)NC(=O)Nc3ccc(C(=O)OC4CCCCC4)s3)[n+](Cc3ccc4ccccc4c3)c2s1.[I-]
Kb [18]: 0.316 nM | inhibition [21]: 74% | inhibition (INH) [22]: 93% | inhibition (INH) [23]: 88% | Kb [20]: 0.0126 nM | Kb [16]: 0.2 nM | Selectivity ratio [3]: 25

CCOC(=O)c1ccc(NC(=O)N[C@H](Cc2ccc(O)cc2)C(=O)N[C@H]2CCN(Cc3ccc(O)cc3)C2)cc1
IC50 [1]: 3160 nM | IC50 [2]: 12600 nM | IC50 [4]: 5010 nM
